ChEMBL document CHEMBL1681775, “Design of a novel pyrrolidine scaffold utilized in the discovery of potent and selective human β3 adrenergic receptor agonists” (Bioorg Med Chem Lett, 2011)
≈ marks a conversion by molar mass, not a printed value.

Assays:
[1] = target: T1, Beta-2 adrenergic receptor (Homo sapiens, UniProt P07550); experiment: Agonist activity at human beta2 adrenergic receptor; format: functional
[2] = target: T2, Beta-3 adrenergic receptor (Homo sapiens, UniProt P13945); experiment: Agonist activity at human beta3 adrenergic receptor; format: functional
Target sequence in this assay (P13945 whole entry): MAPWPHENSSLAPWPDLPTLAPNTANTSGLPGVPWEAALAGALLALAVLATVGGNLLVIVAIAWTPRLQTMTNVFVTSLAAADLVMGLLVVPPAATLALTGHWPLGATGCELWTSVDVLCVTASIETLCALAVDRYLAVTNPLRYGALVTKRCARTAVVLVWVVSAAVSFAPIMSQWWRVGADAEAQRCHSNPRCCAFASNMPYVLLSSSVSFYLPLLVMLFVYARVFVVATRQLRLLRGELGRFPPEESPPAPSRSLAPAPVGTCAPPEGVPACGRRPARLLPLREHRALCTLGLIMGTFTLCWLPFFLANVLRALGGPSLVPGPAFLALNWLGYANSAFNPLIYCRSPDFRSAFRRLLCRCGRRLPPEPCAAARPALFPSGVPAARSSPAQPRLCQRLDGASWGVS

Cytochrome P450 2D6 = Cytochrome P450 2D6 (Homo sapiens, UniProt P10635); experiment: Inhibition of CYP2D6; format: ADME
[3] = target: T3, Beta-1 adrenergic receptor (Homo sapiens, UniProt P08588); experiment: Agonist activity at human beta1 adrenergic receptor; format: functional
Cytochrome P450 3A4 = Cytochrome P450 3A4 (Homo sapiens, UniProt P08684); experiment: Inhibition of CYP3A4; format: ADME
[4] = target: T2, Beta-3 adrenergic receptor; experiment: Agonist activity at human beta3 adrenergic receptor relative to control; format: functional
Target sequence in this assay (P13945 whole entry, looked up): as the sequence (P13945 whole entry) above

[5] = Mutagenic activity in Salmonella Typhimurium assessed as 2 fold increase of revertants at 30 to 600 ug/plate by AMES test relative to control in presence of S9 fraction; format: toxicity; conditions: salmonella enterica subsp. enterica serovar typhimurium, in the assay text read “30 to 6000 ug/plate” for “30 to 600 ug/plate”
Summary of the method: (§1)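 Ames microbial mutagenesis assay in bacterial strains, run with and without S-9 metabolic activation. A positive response was defined as a 2-fold or greater increase in revertants over the control.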

[6] = Mutagenic activity in Salmonella Typhimurium assessed as 2 fold increase of revertants at 30 to 600 ug/plate by AMES test relative to control in absence of S9 fraction; format: toxicity; conditions: salmonella enterica subsp. enterica serovar typhimurium, in the assay text read “30 to 6000 ug/plate” for “30 to 600 ug/plate”; summary of the method: as §1
[7] = Metabolic stability in rat liver microsomes assessed as compound remaining after 45 mins; format: ADME, Microsome; conditions: read-out: Stability
[8] = Half life in iv dosed rhesus monkey; format: ADME, organism-based, Macaca mulatta; conditions: in vivo
[9] = Solubility of the compound at pH < 5.2; format: physicochemical
[10] = Mutagenic activity in Salmonella Typhimurium by AMES test in presence of S9 fraction; format: toxicity; conditions: salmonella enterica subsp. enterica serovar typhimurium, in the assay text read “5-fluorouracil forward mutation assay” for “AMES test”
[11] = Metabolic stability in dog liver microsomes assessed as compound remaining after 45 mins; format: ADME, Canis lupus familiaris, Microsome; conditions: read-out: Stability
[12] = Oral bioavailability in dog; format: ADME, organism-based, Canis lupus familiaris; conditions: in vivo
[13] = Volume of distribution in rat; format: ADME, organism-based; conditions: in vivo
[14] = Plasma clearance in iv dosed rhesus monkey; format: ADME, organism-based, Macaca mulatta
[15] = target: Voltage-gated inwardly rectifying potassium channel KCNH2 (Homo sapiens, UniProt Q12809); experiment: Inhibition of human ERG
[16] = Solubility of the compound at pH 7.4; format: physicochemical; conditions: buffer
[17] = (§2) Half life in iv dosed dog; format: ADME, organism-based, Canis lupus familiaris; conditions: in vivo
Nav1.5 = Nav1.5 (Homo sapiens, UniProt Q14524); experiment: Inhibition of human Nav1.5 at 30 uM
[18] = target: T1, Beta-2 adrenergic receptor; experiment: Binding affinity to human beta2 adrenergic receptor
Cytochrome P450 2C9 = Cytochrome P450 2C9 (Homo sapiens, UniProt P11712); experiment: Inhibition of CYP2C9; format: ADME
[19] = target: T3, Beta-1 adrenergic receptor; experiment: Binding affinity to human beta1 adrenergic receptor
[20] = Half life in iv dosed rat; format: ADME, organism-based; conditions: in vivo
[21] = Metabolic stability in rhesus monkey liver microsomes assessed as compound remaining after 45 mins; format: ADME, Macaca mulatta, Microsome; conditions: read-out: Stability
[22] = Oral bioavailability rat; format: ADME, organism-based; conditions: in vivo
Cytochrome P450 2C8 = target: T4, Cytochrome P450 2C8 (Homo sapiens, UniProt P10632); experiment: Inhibition of CYP2C8; format: ADME
T4 sequence (P10632 whole entry): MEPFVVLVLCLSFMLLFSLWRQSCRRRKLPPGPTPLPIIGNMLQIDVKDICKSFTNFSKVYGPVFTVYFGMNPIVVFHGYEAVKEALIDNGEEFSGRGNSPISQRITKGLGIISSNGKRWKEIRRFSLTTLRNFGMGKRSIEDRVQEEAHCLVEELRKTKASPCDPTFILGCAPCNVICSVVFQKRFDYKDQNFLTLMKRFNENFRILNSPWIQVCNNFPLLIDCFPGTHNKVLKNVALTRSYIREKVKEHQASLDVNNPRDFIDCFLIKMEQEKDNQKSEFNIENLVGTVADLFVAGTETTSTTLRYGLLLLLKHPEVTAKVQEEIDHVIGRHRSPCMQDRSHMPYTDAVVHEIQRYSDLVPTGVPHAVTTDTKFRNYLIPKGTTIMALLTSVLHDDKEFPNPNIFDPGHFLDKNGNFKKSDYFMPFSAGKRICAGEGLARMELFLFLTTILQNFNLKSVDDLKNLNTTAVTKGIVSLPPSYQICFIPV

[23] = Plasma clearance in iv dosed dog; format: ADME, organism-based, Canis lupus familiaris
[24] = Volume of distribution in rhesus monkey; format: ADME, organism-based, Macaca mulatta; conditions: in vivo
[25] = Metabolic stability in human liver microsomes assessed as compound remaining after 45 mins; format: ADME, Microsome; conditions: read-out: Stability
[26] = Oral bioavailability in rhesus monkey; format: ADME, organism-based, Macaca mulatta; conditions: in vivo
[27] = Volume of distribution in dog; format: ADME, organism-based, Canis lupus familiaris; conditions: in vivo
Homo sapiens [28] = organism: Homo sapiens; experiment: Selectivity ratio of human beta3 adrenergic receptor to human beta1 adrenergic receptor
Canis familiaris = experiment: as §2; format: ADME, organism-based, Canis lupus familiaris; conditions: in vivo
Homo sapiens [29] = organism: Homo sapiens; experiment: Selectivity ratio of human beta3 adrenergic receptor to human beta2 adrenergic receptor

Cytochrome P450 2D6, sequence (P10635 whole entry): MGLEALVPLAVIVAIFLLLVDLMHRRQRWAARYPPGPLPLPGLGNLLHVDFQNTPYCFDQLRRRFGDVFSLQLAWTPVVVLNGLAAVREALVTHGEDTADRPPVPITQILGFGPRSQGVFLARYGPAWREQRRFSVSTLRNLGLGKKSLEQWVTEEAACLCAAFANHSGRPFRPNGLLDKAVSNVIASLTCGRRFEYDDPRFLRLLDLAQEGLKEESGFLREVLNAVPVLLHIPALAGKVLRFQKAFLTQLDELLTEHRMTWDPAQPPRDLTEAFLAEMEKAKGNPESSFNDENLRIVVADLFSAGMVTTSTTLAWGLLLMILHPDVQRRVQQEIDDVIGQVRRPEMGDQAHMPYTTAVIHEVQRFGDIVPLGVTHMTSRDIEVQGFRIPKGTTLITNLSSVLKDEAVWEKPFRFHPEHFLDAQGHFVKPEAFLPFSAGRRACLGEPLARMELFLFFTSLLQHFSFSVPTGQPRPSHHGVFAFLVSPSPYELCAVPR
T3 sequence (P08588 whole entry): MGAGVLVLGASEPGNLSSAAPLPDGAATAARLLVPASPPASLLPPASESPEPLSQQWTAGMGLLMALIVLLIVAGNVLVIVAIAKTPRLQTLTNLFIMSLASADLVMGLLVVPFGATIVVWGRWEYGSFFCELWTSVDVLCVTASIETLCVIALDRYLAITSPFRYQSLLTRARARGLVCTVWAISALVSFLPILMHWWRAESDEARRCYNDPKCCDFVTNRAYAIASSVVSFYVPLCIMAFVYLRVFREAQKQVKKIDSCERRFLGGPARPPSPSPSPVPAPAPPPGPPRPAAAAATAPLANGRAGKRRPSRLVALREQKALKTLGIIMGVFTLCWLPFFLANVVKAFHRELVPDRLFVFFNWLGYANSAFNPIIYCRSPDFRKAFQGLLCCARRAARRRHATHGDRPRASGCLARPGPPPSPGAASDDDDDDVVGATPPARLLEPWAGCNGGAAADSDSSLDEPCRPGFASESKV
T1 sequence (P07550 whole entry): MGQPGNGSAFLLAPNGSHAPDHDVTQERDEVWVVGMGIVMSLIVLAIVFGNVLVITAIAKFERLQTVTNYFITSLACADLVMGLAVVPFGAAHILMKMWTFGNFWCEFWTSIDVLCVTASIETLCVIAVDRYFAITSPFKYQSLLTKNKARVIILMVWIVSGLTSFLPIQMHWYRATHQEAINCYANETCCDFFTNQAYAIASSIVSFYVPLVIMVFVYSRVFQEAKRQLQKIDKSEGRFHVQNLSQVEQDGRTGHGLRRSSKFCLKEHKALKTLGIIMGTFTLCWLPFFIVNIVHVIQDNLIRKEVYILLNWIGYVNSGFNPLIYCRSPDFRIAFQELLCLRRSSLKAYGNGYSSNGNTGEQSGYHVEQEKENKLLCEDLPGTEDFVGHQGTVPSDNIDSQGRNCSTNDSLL
Cytochrome P450 3A4, sequence (P08684 whole entry): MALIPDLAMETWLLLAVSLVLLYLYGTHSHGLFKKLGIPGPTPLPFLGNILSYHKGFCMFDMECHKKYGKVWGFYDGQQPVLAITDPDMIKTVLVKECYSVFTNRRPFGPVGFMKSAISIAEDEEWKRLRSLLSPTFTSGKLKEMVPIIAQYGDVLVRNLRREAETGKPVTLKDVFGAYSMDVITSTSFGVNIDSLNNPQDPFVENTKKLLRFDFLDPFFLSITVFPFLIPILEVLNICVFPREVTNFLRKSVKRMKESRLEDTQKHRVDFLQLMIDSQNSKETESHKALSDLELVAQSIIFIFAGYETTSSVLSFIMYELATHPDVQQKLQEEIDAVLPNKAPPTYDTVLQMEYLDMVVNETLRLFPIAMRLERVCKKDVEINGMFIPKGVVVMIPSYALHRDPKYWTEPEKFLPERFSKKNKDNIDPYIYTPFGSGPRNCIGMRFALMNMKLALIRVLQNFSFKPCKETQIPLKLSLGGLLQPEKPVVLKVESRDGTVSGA
Cytochrome P450 2C9, sequence (P11712 whole entry): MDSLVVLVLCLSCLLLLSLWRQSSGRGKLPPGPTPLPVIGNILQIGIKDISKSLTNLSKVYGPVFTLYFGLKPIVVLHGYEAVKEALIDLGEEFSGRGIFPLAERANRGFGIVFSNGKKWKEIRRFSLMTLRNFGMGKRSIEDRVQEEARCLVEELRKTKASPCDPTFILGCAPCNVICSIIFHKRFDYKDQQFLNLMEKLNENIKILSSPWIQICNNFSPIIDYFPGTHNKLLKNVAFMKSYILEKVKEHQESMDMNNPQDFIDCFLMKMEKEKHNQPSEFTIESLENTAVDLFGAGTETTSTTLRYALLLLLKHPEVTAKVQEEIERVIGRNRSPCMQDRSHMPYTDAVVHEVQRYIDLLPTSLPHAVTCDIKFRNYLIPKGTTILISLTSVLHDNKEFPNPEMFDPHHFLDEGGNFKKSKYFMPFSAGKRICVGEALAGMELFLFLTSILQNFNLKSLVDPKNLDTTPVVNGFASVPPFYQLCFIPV
Voltage-gated inwardly rectifying potassium channel KCNH2, sequence (Q12809 whole entry): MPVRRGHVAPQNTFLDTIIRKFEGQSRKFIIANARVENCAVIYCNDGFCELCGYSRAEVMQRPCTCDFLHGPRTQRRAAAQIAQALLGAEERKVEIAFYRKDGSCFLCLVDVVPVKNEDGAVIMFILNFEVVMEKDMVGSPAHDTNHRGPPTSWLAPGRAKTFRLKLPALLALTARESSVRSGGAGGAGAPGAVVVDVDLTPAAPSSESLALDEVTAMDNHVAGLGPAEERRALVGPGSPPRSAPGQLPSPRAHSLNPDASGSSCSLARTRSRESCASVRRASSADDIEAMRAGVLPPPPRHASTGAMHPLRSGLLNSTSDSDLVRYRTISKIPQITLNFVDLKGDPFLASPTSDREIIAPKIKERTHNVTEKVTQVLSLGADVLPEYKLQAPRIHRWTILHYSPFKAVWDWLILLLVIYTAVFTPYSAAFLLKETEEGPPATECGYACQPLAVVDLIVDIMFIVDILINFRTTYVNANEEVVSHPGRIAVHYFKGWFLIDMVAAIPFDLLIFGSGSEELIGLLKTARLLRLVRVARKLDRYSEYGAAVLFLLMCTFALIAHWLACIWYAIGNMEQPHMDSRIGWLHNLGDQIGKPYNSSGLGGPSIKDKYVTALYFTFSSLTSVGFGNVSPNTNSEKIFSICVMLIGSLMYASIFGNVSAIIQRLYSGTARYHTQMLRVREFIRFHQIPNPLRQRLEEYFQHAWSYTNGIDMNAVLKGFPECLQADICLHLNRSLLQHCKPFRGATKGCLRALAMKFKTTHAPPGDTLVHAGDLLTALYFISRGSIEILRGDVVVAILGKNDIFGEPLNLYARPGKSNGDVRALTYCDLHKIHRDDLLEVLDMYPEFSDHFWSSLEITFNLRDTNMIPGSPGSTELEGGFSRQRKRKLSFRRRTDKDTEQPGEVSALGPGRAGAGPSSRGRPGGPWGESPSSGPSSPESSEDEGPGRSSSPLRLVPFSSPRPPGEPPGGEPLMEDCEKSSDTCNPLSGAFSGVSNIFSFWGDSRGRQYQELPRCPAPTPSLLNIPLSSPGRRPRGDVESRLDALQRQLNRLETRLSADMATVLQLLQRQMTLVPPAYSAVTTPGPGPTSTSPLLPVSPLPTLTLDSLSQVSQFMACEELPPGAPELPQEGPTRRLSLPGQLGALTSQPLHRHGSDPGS

Structure (SMILES): O=S(=O)(Nc1ccc(C[C@H]2CC[C@H]([C@H](O)c3ccccc3)N2)cc1)c1ccc(-c2nc(-c3ccc(C(F)(F)F)cc3)cs2)cc1
- IC50 [1]: 0.297 µM
- EC50 ([2]; read-out: EC50): 0.083 µM
- INH (Cytochrome P450 2D6): > 50 µM
- IC50 [3]: 0.242 µM
- INH (Cytochrome P450 3A4): > 50 µM
- Activity [4]: 76%

Structure (SMILES): O=S(=O)(Nc1ccc(CC2CC[C@@H]([C@@H](O)c3ccccc3)N2)cc1)c1ccc(-c2nc(-c3ccc(C(F)(F)F)cc3)cs2)cc1 (mixture of isomers)
- IC50 [1]: 3.53 µM
- EC50 ([2]; read-out: EC50): 2.03 µM
- IC50 [3]: 1.78 µM
- Activity [4]: 89%

Structure (SMILES): Nc1ccc(C[C@@H]2CC[C@H]([C@H](O)c3ccccc3)N2)cc1
- Activity [5]: Non-toxic
- Activity [6]: Non-toxic

Structure (SMILES): CC(Cc1ccc(NS(=O)(=O)c2ccc(-c3nc(-c4ccc(C(F)(F)F)cc4)cs3)cc2)cc1)NC(C)[C@H](O)c1ccccc1 (mixture of isomers)
- EC50 [2]: Not Active

Structure (SMILES): Nc1nc(CC(=O)Nc2ccc(C[C@@H]3CC[C@H]([C@H](O)c4ccccc4)N3)cc2)cs1
- IC50 [1]: > 20 µM
- remaining at 0.75 h [7]: 13%
- half-life [8]: 9.9 h
- solubility [9]: > 1800 µg/mL
- Activity [10]: Non-toxic
- EC50 ([2]; read-out: EC50): 0.00098 µM
- remaining at 0.75 h [11]: 23%
- bioavailability [12]: 18%
- INH (Cytochrome P450 2D6): 2.2 µM
- Vd [13]: 5.8 L/kg
- clearance [14]: 43.4 mL/min/kg
- IC50 [3]: > 20 µM
- IC50 [15]: 11.2 µM
- solubility [16]: 1300 µg/mL (≈ 3.08 mM)
- half-life [17]: 8.3 h
- inhibition at 30 µM (Nav1.5): 26%
- IC50 [18]: > 20 µM
- INH (Cytochrome P450 2C9): > 100 µM
- IC50 [19]: > 20 µM
- half-life [20]: 7.7 h
- remaining at 0.75 h [21]: 77%
- bioavailability [22]: 12%
- INH (Cytochrome P450 3A4): > 100 µM
- INH (Cytochrome P450 2C8): > 100 µM
- clearance [23]: 23 mL/min/kg
- Activity [4]: 99%
- Vd [24]: 26.4 L/kg
- remaining at 0.75 h [25]: 40%
- bioavailability [26]: 14%
- Vd [27]: 14 L/kg

Structure (SMILES): O=S(=O)(Nc1ccc(CC2CC[C@H]([C@@H](O)c3ccccc3)N2)cc1)c1ccc(-c2nc(-c3ccc(C(F)(F)F)cc3)cs2)cc1 (mixture of isomers)
- IC50 [1]: 2.79 µM
- EC50 ([2]; read-out: EC50): 1.31 µM
- IC50 [3]: 1.52 µM
- Activity [4]: 104%

Structure (SMILES): O=S(=O)(Nc1ccc(CCNC[C@H](O)c2ccccc2)cc1)c1ccc(-c2nc(-c3ccc(C(F)(F)F)cc3)cs2)cc1
- IC50 [1]: 0.78 µM
- EC50 ([2]; read-out: EC50): 0.011 µM
- IC50 [3]: 1.04 µM
- Activity [4]: 95%

Structure (SMILES): O=S(=O)(Nc1ccc(C[C@@H]2CC[C@H]([C@H](O)c3ccccc3)N2)cc1)c1ccc(-c2nc(-c3ccc(C(F)(F)F)cc3)cs2)cc1
- IC50 [1]: 2.51 µM
- EC50 ([2]; read-out: EC50): 0.0041 µM
- INH (Cytochrome P450 2D6): > 50 µM
- IC50 [3]: 2.19 µM
- INH (Cytochrome P450 3A4): > 50 µM
- Activity [4]: 95%

Structure (SMILES): O=S(=O)(Nc1ccc(CCNC[C@H](O)c2cccnc2)cc1)c1ccc(-c2nc(-c3ccc(C(F)(F)F)cc3)cs2)cc1
- Selectivity ratio (Homo sapiens [28]): 1000
- Vd [13]: 23 L/kg
- t1/2 (Canis familiaris): 14 h
- Selectivity ratio (Homo sapiens [29]): 1000
- half-life [20]: 8.1 h
- Vd [24]: 6.2 L/kg
- Vd [27]: 12 L/kg

Structure (SMILES): O=S(=O)(Nc1ccc(CC2CC[C@H]([C@H](O)c3ccccc3)N2)cc1)c1ccc(-c2nc(-c3ccc(C(F)(F)F)cc3)cs2)cc1 (mixture of isomers)
- IC50 [1]: 2.18 µM
- EC50 ([2]; read-out: EC50): 0.015 µM
- IC50 [3]: 2.93 µM
- Activity [4]: 101%

Structure (SMILES): O=S(=O)(Nc1ccc(CC2CC[C@@H]([C@H](O)c3ccccc3)N2)cc1)c1ccc(-c2nc(-c3ccc(C(F)(F)F)cc3)cs2)cc1 (mixture of isomers)
- IC50 [1]: 3.53 µM
- EC50 ([2]; read-out: EC50): 0.081 µM
- IC50 [3]: 2.15 µM
- Activity [4]: 104%
